Published values collected from several papers.
Each line is one published result; the experiments were not run side by side.
LCK: Tyrosine-protein kinase Lck (LCK, Homo sapiens, UniProt P06239)
LCK phosphorylated: Tyrosine-protein kinase Lck, phosphorylated (LCK, Homo sapiens, UniProt P06239)

CSc1nc(C)c(-c2ccnc(Nc3ccc(N4CCOCC4)cc3)c2)[nH]1
inhibition (LCK; enzyme activity, inhibitor; 10 µM): 15.8%

CNc1cccc2cc(C(=O)Nc3ccc(C(=O)O)cc3)c(=O)[nH]c12
inhibition (LCK; enzyme activity, inhibitor; 10 µM): 0.91%

FC(F)(F)Oc1cccc(-c2cnc3ccc(-c4ccncc4)nn23)c1
activity vs control (LCK; enzyme activity, inhibitor, radiometric; 1 µM): 35%

Cc1ccc(C(=O)NCc2ccsc2)cc1C#Cc1cn(C(C)C)c2ncnc(N)c12
activity vs control (LCK phosphorylated; enzyme activity, inhibitor; 1 µM): 2%

CC(=O)C1=C(C)N(c2cccc(C(F)(F)F)c2)C(=O)N[C@@H]1c1ccc(C#N)nc1
remaining binding (LCK; cell-free assay, competition with immobilised ligand; 1 µM): 100%

CC(C)(C)n1nc(Cc2cccc3ccccc23)c2c(N)ncnc21
activity vs control (LCK; enzyme activity, inhibitor; 0.5 µM): 80.4%

Cc1cc(NC(=O)c2cccc3cc(-c4cccc5[nH]nc(N)c45)ccc23)ccc1F
activity vs control (LCK phosphorylated; enzyme activity, inhibitor; 0.1 µM): 88%

COc1cc2ncnc(Nc3ccc(Oc4ccccc4)cc3C)c2cc1OC
inhibition (LCK; enzyme activity, inhibitor; 1 µM): 92%

CCCS(=O)(=O)Nc1ccc(F)c(C(=O)c2c[nH]c3ncc(-c4ccc(Cl)cc4)cc23)c1F
inhibition (LCK; enzyme activity, inhibitor; 1 µM): < 10%

C=CC(=O)Nc1cc(Nc2nccc(Nc3cc(Cl)c(F)cc3C(C)(C)O)n2)c(OC)cc1N1CC[C@@H](N(C)C)C1
inhibition (LCK; enzyme activity, inhibitor; 1 µM): 37%

C[C@@H](c1cccc(C#N)c1)n1cc(Cl)cc(C(N)=O)c1=N
remaining binding (LCK; binding, competition with immobilised ligand; 1 µM): 90%

CC1CCCN1c1nccc(-c2cnn3ncccc23)n1 (stereo not shown)
remaining signal (LCK; cell-free assay; 1 µM): 100%

CNCc1ccc(-c2cc(-c3nc(-c4ccc(S(=O)(=O)C(C)C)cc4)cnc3N)on2)cc1
inhibition (LCK; enzyme activity, inhibitor; 0.4 µM): 42%

Cc1cnn2ncc(-c3ccnc(N(C)C)n3)c2c1
remaining signal (LCK; cell-free assay; 1 µM): 100%

c1cc(-c2cnn3cc(-c4ccc(OCCN5CCCCC5)cc4)cnc23)ccn1
activity vs control (LCK; enzyme activity, inhibitor; 0.5 µM): 51.8%

C[C@@H]1CN(c2cc(-c3nn(C)c4ccc(OC5(C)CC5)cc34)ncn2)C[C@H](C)O1
remaining binding (LCK; cell-free assay, competition with immobilised ligand; 1 µM): 94%

CNC(=O)c1cc2c(Oc3ccc(NC(=O)C4(C(=O)Nc5ccc(F)cc5)CC4)cc3)ccnc2cc1OC
inhibition (LCK; enzyme activity, inhibitor, radiometric; 1 µM): 99%

CCS(=O)(=O)c1cc2cc(C[C@@](O)(CC(C)(C)c3ccc(F)cc3C(N)=O)C(F)(F)F)[nH]c2cn1
remaining binding (LCK; cell-free assay, competition with immobilised ligand; 1 µM): 81%

Cc1ccc(Nc2nccc(N(C)c3ccc4c(C)n(C)nc4c3)n2)cc1S(N)(=O)=O
inhibition (LCK; enzyme activity, inhibitor; 10 µM): 99%

NS(=O)(=O)c1cc(NC(=O)Cc2ccccc2)ccc1Oc1cccc(Cl)c1
remaining binding (LCK; cell-free assay, competition with immobilised ligand; 1 µM): 70%

CN(C)C1CCN(CC#Cc2nn(C3CCCC3)c3nc(NCc4ccccc4)ncc23)C1 (stereo not shown)
inhibition (LCK; enzyme activity, inhibitor, FRET; 1 µM): 31%

COc1cc(-c2cn(C3CCc4c(F)cccc4N(CC(F)(F)F)C3=O)nn2)ccc1-n1cnc(C)c1 (stereo not shown)
remaining binding (LCK; cell-free assay, competition with immobilised ligand; 1 µM): 100%

CNC(=O)c1ccccc1Nc1cc(Nc2ccc(N3CCOCC3)cc2OC)ncc1C(F)(F)F
inhibition (LCK; enzyme activity, inhibitor; 1 µM): > 50%

CSc1cccnc1N1CCN(Cc2nc3ccccc3[nH]2)CC1
remaining binding (LCK; binding, competition with immobilised ligand; 1 µM): 100%

c1nc2c(Nc3ccc4c(c3)OCCO4)nc(Nc3ccc4c(c3)OCCO4)nc2[nH]1
activity vs control (LCK; enzyme activity, inhibitor; 10 µM): 2.1%
